The text below walks through data of ChEMBL document CHEMBL1148706, “Probes for narcotic receptor mediated phenomena. 34. Synthesis and structure-activity relationships of a potent mu-agonist delta-antagonist and an exceedingly potent antinociceptive in the enantiomeric C9-substituted 5-(3-hydroxyphenyl)-N-phenylethylmorphan series” (J Med Chem, 2007).

Active and inactive are the calls of the source.

The target in test [1] is T1, Mu-type opioid receptor (Homo sapiens, UniProt P35372). Description: Displacement of [125I]IOXY from human mu opioid receptor expressed in CHO cells. The format is cell-based. In a few lines:
(§1)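 Membranes of stably transfected human opioid receptor CHO cells (hMOR, hDOR or hKOR), about 30 µg protein per tube, in 50 mM Tris-HCl pH 7.4 with protease inhibitors. [125I]IOXY at a single concentration displaced by 10 drug concentrations, 2 h at 25 °C, triplicates filtered; nonspecific with 10 µM naloxone; IC50 from two-parameter logistic fit.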
(In general: In a radioligand displacement assay an active substance lowers the binding of a labelled ligand.)

In test [2] the target is T2, Delta-type opioid receptor (Homo sapiens, UniProt P41143). Description: Displacement of [125I]IOXY from human delta opioid receptor expressed in CHO cells. Format: cell-based. In a few lines: as §1
T2 sequence (P41143 whole entry): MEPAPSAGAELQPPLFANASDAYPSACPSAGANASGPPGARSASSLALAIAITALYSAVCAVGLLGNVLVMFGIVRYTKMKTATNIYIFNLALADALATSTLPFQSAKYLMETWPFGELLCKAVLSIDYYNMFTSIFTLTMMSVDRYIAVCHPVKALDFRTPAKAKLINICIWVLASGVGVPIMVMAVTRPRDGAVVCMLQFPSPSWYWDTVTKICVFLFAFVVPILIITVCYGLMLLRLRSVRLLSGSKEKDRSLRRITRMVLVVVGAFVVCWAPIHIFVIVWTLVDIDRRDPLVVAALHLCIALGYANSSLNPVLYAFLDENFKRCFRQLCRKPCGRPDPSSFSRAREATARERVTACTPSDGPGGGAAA
Test [3] has as its target T3, Kappa-type opioid receptor (Homo sapiens, UniProt P41145). Description: Displacement of [125I]IOXY from human kappa opioid receptor expressed in CHO cells. The format is cell-based. The procedure, abridged: as §1
The target of test [4] is T2, Delta-type opioid receptor. Description: Agonist activity at human delta opioid receptor expressed in CHO cells by [35S]GTP-gamma-S assay relative to SNC80. The format is functional, cell-based. The procedure, abridged: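 Membranes from CHO cells stably transfected with human δ-opioid receptor cDNA (grown in DMEM, 10% FBS, G-418), incubated 3 h at 25 °C with 50 pM [35S]GTP-γ-S, 10 µM GDP, 50 µg protein in 50 mM Tris-HCl pH 7.4, 100 mM NaCl, 10 mM MgCl2, 1 mM EDTA, 1 mM DTT, 0.1% BSA. Nonspecific binding: 40 µM GTP-γ-S. Filtration, scintillation counting. Emax is extrapolated maximum, 100% = 500 nM SNC80 stimulation.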

The target in test [5] is T2, Delta-type opioid receptor. Description: Agonist activity at human delta opioid receptor expressed in CHO cells by [35S]GTP-gamma-S assay. Format: functional, cell-based. The procedure, abridged: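 Membranes from stably transfected hDOR-CHO cells (DMEM, 10% FBS, G-418) in 50 mM Tris-HCl pH 7.4 with 100 mM NaCl, 10 mM MgCl2, 1 mM EDTA, 1 mM DTT, 10 µM GDP, 0.1% BSA; 50 pM [35S]GTP-γ-S, 3 h, 25 °C; filtration.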

Test [6] deals with T3, Kappa-type opioid receptor. Description: Antagonist activity at human kappa opioid receptor expressed in CHO cells by [35S]GTP-gamma-S assay. The format is functional, cell-based. The procedure, abridged:
(§2)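 [35S]GTP-γ-S binding on hDOR-CHO or hKOR-CHO membranes, 10 µM GDP, 50 pM radioligand, 3 h at 25 °C. Inhibition of stimulation by SNC80 (500 nM, δ) or (-)-U50,488 (500 nM, κ); ≥3 experiments of 10 points pooled, two-parameter logistic fit for IC50; Ke = IC50/(1+[D]/ED50(D)).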
(GTPγS is a poorly hydrolysed GTP analogue; its binding reports G protein activation.)

Test [7] concerns Mus musculus. Description: Antinociceptive activity in sc dosed mouse by hot plate assay. Format: functional. For orientation: Hot-plate and tail-flick tests time the reaction to a heat stimulus.
In test [8] the test system is Mus musculus. Kind of test: Antinociceptive activity in sc dosed mouse by phenylquinone assay. The format is functional.
Test [9] relates to Mus musculus. Kind of test: Antinociceptive activity in sc dosed mouse by tail flick assay. Format: functional.
Test [10] relates to Mus musculus. Kind of test: Induction of straub tail in mouse at 1 mg/kg. Format: functional, organism-based. Also noted: dose 1 mg/kg. In a few lines: (§3)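 Signs observed in mice during in vivo antinociceptive testing after s.c. injection in 5% hydroxypropyl-β-cyclodextrin in water.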
Test [11] concerns Mus musculus. Description: Induction of ataxia in mouse at 1 mg/kg. The format is functional, organism-based. Also noted: dose 1 mg/kg. The procedure, abridged:
as §3

Test [12] has as its system Mus musculus. Kind of test: Increased locomotor activity in mouse at 1 mg/kg. Format: functional, organism-based. Also noted: dose 1 mg/kg. In a few lines:
as §3

Test [13] concerns Mus musculus. Description: Induction of convulsions in mouse at 1 mg/kg. The format is functional, organism-based. Also noted: dose 1 mg/kg. The procedure, abridged:
as §3

Test [14] addresses T1, Mu-type opioid receptor. Conditions: CHO.
For test [15], the system named is Mus musculus. Kind of test: Antinociceptive activity in mouse assessed after 30 to 40 mins at 1 mg/kg by warm water tail flick test. The format is functional. In a few lines:
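Mice, 55 °C water tail immersion after baseline (non-responders within 5 s excluded); s.c. dosing, tested 10–180 min post-injection, 10 s cutoff. % antinociception = 100×(test−control)/(10−control); A50 from linear regression at peak-effect time, ≥3 doses and 10 mice/dose.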

For test [16], the target named is T2, Delta-type opioid receptor. Kind of test: Antagonist activity at human delta opioid receptor expressed in CHO cells by [35S]GTP-gamma-S assay. The format is functional, cell-based. In a few lines:
as §2

The target of test [17] is T1, Mu-type opioid receptor. Particulars: CHO. This is another data set of the same source.
Test [18] relates to Mus musculus. Description: Induction of straub tail in mouse up to 30 mg/kg. The format is functional, organism-based. Also noted: dose 30 mg/kg. In a few lines: as §3
Test [19] relates to Mus musculus. Kind of test: Increased locomotor activity in mouse up to 30 mg/kg. Format: functional, organism-based. Also noted: dose 30 mg/kg. The procedure, abridged: as §3

T1 sequence (P35372 whole entry): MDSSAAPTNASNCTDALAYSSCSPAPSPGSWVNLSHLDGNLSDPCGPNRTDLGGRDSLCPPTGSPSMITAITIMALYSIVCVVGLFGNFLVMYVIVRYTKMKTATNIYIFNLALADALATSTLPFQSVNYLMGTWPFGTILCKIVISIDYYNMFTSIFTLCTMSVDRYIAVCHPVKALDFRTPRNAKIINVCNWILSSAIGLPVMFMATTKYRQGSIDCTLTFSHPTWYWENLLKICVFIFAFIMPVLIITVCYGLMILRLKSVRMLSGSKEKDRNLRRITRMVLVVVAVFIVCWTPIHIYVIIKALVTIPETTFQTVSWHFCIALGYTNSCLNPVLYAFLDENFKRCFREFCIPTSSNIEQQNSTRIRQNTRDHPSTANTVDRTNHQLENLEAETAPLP
T3 sequence (P41145 whole entry): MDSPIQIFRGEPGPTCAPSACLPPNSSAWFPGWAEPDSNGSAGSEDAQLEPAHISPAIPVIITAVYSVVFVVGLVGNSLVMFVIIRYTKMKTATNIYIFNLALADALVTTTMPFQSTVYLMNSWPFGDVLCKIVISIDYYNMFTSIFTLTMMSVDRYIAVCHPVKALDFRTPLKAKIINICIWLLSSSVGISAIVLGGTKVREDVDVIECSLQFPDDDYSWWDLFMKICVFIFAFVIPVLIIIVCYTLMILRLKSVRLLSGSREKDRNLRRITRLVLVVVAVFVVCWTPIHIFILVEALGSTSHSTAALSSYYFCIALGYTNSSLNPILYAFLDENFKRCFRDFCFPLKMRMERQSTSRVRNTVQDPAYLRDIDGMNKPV

As usually defined, the Ki is the dissociation constant of the complex between target and ligand, obtained from inhibition or displacement. Low values mean higher affinity, high ones lower affinity. In the case of `C[C@@H]1[C@@H]2CCC[C@@]1(c1cccc(O)c1)CCN2CCc1ccccc1`, the Ki on Mu-type opioid receptor [1] was 8 nM; in test [2], 300 nM; in test [3] it was 15 nM.

The Emax is the size of the effect at its maximum, as opposed to the concentration needed. As to `Oc1cccc([C@]23CCC[C@H]([C@H]2O)N(CCc2ccccc2)CC3)c1`, the Ki on Mu-type opioid receptor [1] stood at 0.19 nM; in test [2], 13 nM; in [3] it was 184 nM. Also, the Emax in test [4] was determined as 73%. The ED50 is 341 nM in test [5]; 0.002 mg/kg with Mus musculus [7]; 0.002 mg/kg in the test with Mus musculus [8]; 0.004 mg/kg in the test on Mus musculus [9]; 5 nM at Mu-type opioid receptor [14]. The same molecule yielded a Ke in test [6] of 610 nM. Further, the outcome with Mus musculus [10], in the test with Mus musculus [11], in the test on Mus musculus [12] and in the test with Mus musculus [13] was Active.

`O=C1[C@H]2CCC[C@]1(c1cccc(O)c1)CCN2CCc1ccccc1`: the Ki was 33 nM at Mu-type opioid receptor [1], 770 nM in [2] and 150 nM in test [3].

For the molecule `CN1CC[C@]23c4c5ccc(O)c4O[C@H]2[C@@H](O)C=C[C@H]3[C@H]1C5` [MORPHINE], in the test on Mus musculus [15], the A50 was 5.95 mg/kg.

For `Oc1cccc([C@@]23CCC[C@@H]([C@H]2O)N(CCc2ccccc2)CC3)c1`, the Ki on Mu-type opioid receptor [1] was found to be 45 nM; in test [2], 720 nM; in test [3], 690 nM.

As to `Oc1cccc([C@@]23CCC[C@@H]([C@@H]2O)N(CCc2ccccc2)CC3)c1`, the Ki was determined as 54 nM at Mu-type opioid receptor [1], 2740 nM in test [2] and 235 nM in test [3].

On to `C=CCN1C[C@H](C)N([C@H](c2ccc(C(=O)N(CC)CC)cc2)c2cccc(OC)c2)C[C@H]1C`, for which, in test [5], the ED50 was 26 nM.

For `Oc1cccc([C@]23CCC[C@H]([C@@H]2O)N(CCc2ccccc2)CC3)c1`, the Ki stood at 59 nM at Mu-type opioid receptor [1], 1570 nM in test [2] and 245 nM in test [3].

As for `O=C1[C@@H]2CCC[C@@]1(c1cccc(O)c1)CCN2CCc1ccccc1`, the Ki at Mu-type opioid receptor [1] worked out at 400 nM; in [2] it was 4600 nM; in test [3], 3830 nM.

Turning to `C[C@H]1C2CCCC1(c1cccc(O)c1)CCN2CCc1ccccc1` (mixture of isomers), the inhibitory constant (Ki) at Mu-type opioid receptor [1] stood at 3.1 nM; in [2], 270 nM; in [3], 14.5 nM.

Turning to `C=C1[C@@H]2CCC[C@]1(c1cccc(O)c1)CCN2CCc1ccccc1`, the Ki at Mu-type opioid receptor [1] stood at 7 nM; in test [2], 234 nM; in test [3], 18 nM.

For the molecule `C[C@H]1[C@H]2CCC[C@]1(c1cccc(O)c1)CCN2CCc1ccccc1`, the Ki was found to be 0.6 nM at Mu-type opioid receptor [1], 90 nM in test [2] and 4 nM in test [3]. For the same molecule, the Ke in test [16] was found to be 31 nM; in test [6], 6 nM; on Mu-type opioid receptor [17] it was 4.4 nM. At Mu-type opioid receptor [14], this molecule registered an ED50 of 8.7 nM.

On to `C=C1[C@H]2CCC[C@@]1(c1cccc(O)c1)CCN2CCc1ccccc1`, for which the Ki at Mu-type opioid receptor [1] was 0.19 nM; in [2], 15 nM; in test [3] it was 0.65 nM. For the same molecule, the Ke in test [16] amounted to 12 nM; in [6], 2 nM; on Mu-type opioid receptor [17], 2.2 nM. The ED50 with Mus musculus [7] is 0.02 mg/kg; with Mus musculus [8] it was 0.02 mg/kg; with Mus musculus [9] it was 0.03 mg/kg; on Mu-type opioid receptor [14] it was 2.7 nM. The A50 in the test on Mus musculus [15] was 0.11 mg/kg. In addition, the result in the test on Mus musculus [18] and in the test on Mus musculus [19] was inactive.
